Assays:
Rattus norvegicus [1] = organism: Rattus norvegicus; test: In vitro inhibition of blood platelet aggregation (ADP) in rats; type: functional
Rattus norvegicus [2] = test: Ex vivo inhibition of blood platelet aggregation (collagen) in rats at oral dose 10 mg/kg 1 hour before the test; Platelet aggregation could not be measured optically because this compound causes hemolysis; type: functional, organism-based; parameters: dose 10 mg/kg
Rattus norvegicus [3] = organism: Rattus norvegicus; test: In vitro inhibition of blood platelet aggregation (collagen) in rats; type: functional
Rattus norvegicus [4] = test: Ex vivo in vitro inhibition of blood platelet aggregation (ADP) in rats at oral dose 10 mg/kg 1 hour before the test; Platelet aggregation could not be measured optically because this compound causes hemolysis; type: functional, organism-based; parameters: dose 10 mg/kg
Rattus norvegicus [5] = test: Ex vivo inhibition of blood platelet aggregation (collagen) in rats at oral dose 10 mg/kg 1 hour before the test; type: functional
Rattus norvegicus [6] = test: Ex vivo in vitro inhibition of blood platelet aggregation (ADP) in rats at oral dose 10 mg/kg 1 hour before the tes; type: functional
Rattus norvegicus [7] = test: Ex vivo in vitro inhibition of blood platelet aggregation (ADP) in rats at oral dose 10 mg/kg 1 hour before the test; type: functional
Rattus norvegicus [8] = test: Inhibition of blood platelet aggregation in rats (ADP) after intravenous infusion at dose 10 mg/kg after 10 min; type: functional
Method in brief: (§1)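 Compounds were dissolved in physiological saline and infused continuously through the femoral vein into fed rats under pentobarbital anesthesia, at 1 mg/kg over 15 min or 10 mg/kg over 10 min. Citrated cardiac blood was drawn 15 or 10 min later, and aggregation was measured as in the in vitro test. Collagen was read as ΔA/min and ADP as ΔA. Values are mean ± SD of five animals, as percent inhibition versus control.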

Rattus norvegicus [9] = test: Inhibition of blood platelet aggregation in rats (collagen) after intravenous infusion at dose 10 mg/kg after 10 min; type: functional; method in brief: as §1
Rattus norvegicus [10] = test: Inhibition of blood platelet aggregation in rats (ADP) after intravenous infusion at dose 1 mg/kg after 15 min; type: functional; method in brief: as §1
Rattus norvegicus [11] = test: Duration of inhibition of blood platelet aggregation in rats (collagen) 3 hr after oral administration at dose 10 mg/kg; type: functional
Method in brief: (§2)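 Rats got a single oral dose of 10 mg/kg, and controls got vehicle alone. Blood was collected 3 h later and aggregation was run ex vivo. Collagen-induced aggregation was read as ΔA/min and ADP-induced aggregation as ΔA. Values are mean ± SD of five animals, with percent inhibition versus vehicle control.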

Rattus norvegicus [12] = test: Inhibition of blood platelet aggregation in rats (collagen) after intravenous infusion at dose 1 mg/kg after 15 min; type: functional; method in brief: as §1
Rattus norvegicus [13] = test: Duration of inhibition of blood platelet aggregation in rats (ADP) 3 hours after oral administration at dose 10 mg/kg; type: functional; method in brief: as §2
Rattus norvegicus [14] = test: Decrease in systolic BP 1 hour after oral administration at dose 50 mg/kg; type: functional
Rattus norvegicus [15] = test: Decrease in systolic BP 3 hours after oral administration at dose 50 mg/kg; type: functional
Rattus norvegicus [16] = test: Change in heart rate 5 hours after oral administration at dose 50 mg/kg; type: functional
Rattus norvegicus [17] = test: Change in heart rate 1 hour after oral administration at dose 50 mg/kg; type: functional
Rattus norvegicus [18] = test: Change in heart rate 2 hours after oral administration at dose 50 mg/kg; type: functional
Rattus norvegicus [19] = test: Decrease in systolic BP 5 hours after oral administration at dose 50 mg/kg; type: functional
Rattus norvegicus [20] = test: Decrease in systolic BP 2 hours after oral administration at dose 50 mg/kg; type: functional
Rattus norvegicus [21] = test: Change in heart rate 7 hours after oral administration at dose 50 mg/kg; type: functional
Rattus norvegicus [22] = test: Decrease in systolic BP 7 hours after oral administration at dose 50 mg/kg; type: functional
Rattus norvegicus [23] = test: Change in heart rate 3 hours after oral administration at dose 50 mg/kg; type: functional
Rattus norvegicus [24] = test: Duration of inhibition of blood platelet aggregation in rats (collagen) 3 hours after oral administration at dose 10 mg/kg; type: functional; method in brief: as §2

Row | Compound | EC50 (Rattus norvegicus [1]) | EC50 (Rattus norvegicus [3]) | platelet aggregation rate (Rattus norvegicus [5]) | platelet aggregation (Rattus norvegicus [7]) | other results
1 | Cc1cc2c(cc1N1CCCCC1)CN1CC(=O)NC1=N2 | 5.4 µM | 0.58 µM | – | – | Inhibition (Rattus norvegicus [2]): Platelet aggregation could not be measured optically because this compound causes hemolysis; Inhibition (Rattus norvegicus [4]): Platelet aggregation could not be measured optically because this compound causes hemolysis
2 | CN(C)c1cccc2c1CN1CC(=O)NC1=N2 | 2.7 µM | 1.5 µM | – | – | –
3 | Nc1ccc2c(c1)CN1CC(=O)NC1=N2 | 170 µM | 16 µM | – | – | –
4 | Cc1cc2c(cc1N1CCCCC1)NC1=NC(=O)CN1C2 | 220 µM | – | – | – | –
5 | CC1CCCCN1c1ccc2c(c1)CN1CC(=O)NC1=N2 (stereo not drawn) | 2 µM | 1.7 µM | 0.145 ΔA/min | – | platelet aggregation (Rattus norvegicus [6]): 0.19 ΔA
6 | O=C1CN2Cc3c(Cl)cc(N4CCCCC4)cc3N=C2N1 | 350 µM | – | – | – | –
7 | CN1CCN(c2ccc3c(c2Cl)CN2CC(=O)NC2=N3)CC1 | 8 µM | 3 µM | 0.149 ΔA/min | 0.189 ΔA | –
8 | O=C1CN2Cc3cc(N4CCOCC4)ccc3N=C2N1 | 5 µM | 2 µM | 0.154 ΔA/min | 0.201 ΔA | platelet aggregation (Rattus norvegicus [8]): 0.202 ΔA; platelet aggregation rate (Rattus norvegicus [9]): 0.09 ΔA/min
9 | CN(C)c1cc(Cl)c2c(c1)NC1=NC(=O)CN1C2 | 290 µM | – | – | – | –
10 | CNc1ccc2c(c1)CN1CC(=O)NC1=N2 | 24 µM | – | – | – | –
11 | O=C1CN2Cc3cc(N4CCCC4)ccc3N=C2N1 | 2.6 µM | 1.9 µM | – | – | –
12 | CN(C)c1ccc2c(c1)CN1CC(=O)NC1=N2 | 5.4 µM | 1.4 µM | 0.071 ΔA/min | 0.193 ΔA | platelet aggregation (Rattus norvegicus [10]): 0.142 ΔA; platelet aggregation rate (Rattus norvegicus [11]): 0.154 ΔA/min; platelet aggregation rate (Rattus norvegicus [12]): 0.058 ΔA/min; platelet aggregation (Rattus norvegicus [13]): 0.16 ΔA
13 | CC1CCN(c2ccc3c(c2)CN2CC(=O)NC2=N3)CC1 | 2.8 µM | 18 µM | 0.122 ΔA/min | 0.188 ΔA | –
14 | O=C1CN2Cc3ccc(N4CCOCC4)cc3N=C2N1 | 96 µM | – | – | – | –
15 | O=C1CN2Cc3ccc(N4CCCCC4)cc3N=C2N1 | 46 µM | 8 µM | – | – | –
16 | CC1CCCCN1c1ccc2c(c1Cl)CN1CC(=O)NC1=N2 (stereo not drawn) | 4 µM | 1.4 µM | – | – | –
17 | O=C1CN2Cc3cc(N4CCOCC4)c(Cl)cc3N=C2N1 | 0.36 µM | 0.1 µM | 0.055 ΔA/min | 0.122 ΔA | –
18 | CC1CCN(c2ccc3c(c2Cl)CN2CC(=O)NC2=N3)CC1 | 4 µM | 2.3 µM | – | – | –
19 | O=C1CN2Cc3c(sc4c3CCCC4)N=C2N1 | – | 0.1 µM | 0.073 ΔA/min | 0.112 ΔA | –
20 | CN(C)c1ccc2c(c1Cl)CN1CC(=O)NC1=N2 | 7 µM | 1.2 µM | 0.019 ΔA/min | 0.098 ΔA | platelet aggregation (Rattus norvegicus [8]): 0.208 ΔA; Change in BP (Rattus norvegicus [14]): 45 mmHg; Change in BP (Rattus norvegicus [15]): 35 mmHg; Change in heart rate (Rattus norvegicus [16]): 41%; Change in heart rate (Rattus norvegicus [17]): 46%; Change in heart rate (Rattus norvegicus [18]): 46%; Change in BP (Rattus norvegicus [19]): 36 mmHg; Change in BP (Rattus norvegicus [20]): 43 mmHg; Change in heart rate (Rattus norvegicus [21]): 38%; platelet aggregation rate (Rattus norvegicus [9]): 0 ΔA/min; Change in BP (Rattus norvegicus [22]): 34 mmHg; Change in heart rate (Rattus norvegicus [23]): 43%
21 | O=C1CN2Cc3c(cccc3N3CCCCC3)NC2=N1 | 22.5 µM | 20 µM | – | – | –
22 | O=C1CN2Cc3cc(N4CCCCC4)c(Cl)cc3N=C2N1 | 0.4 µM | 0.46 µM | 0.039 ΔA/min | 0.137 ΔA | platelet aggregation rate (Rattus norvegicus [11]): 0.18 ΔA/min; platelet aggregation (Rattus norvegicus [13]): 0.189 ΔA
23 | O=C1CN2Cc3c(ccc(Cl)c3Cl)N=C2N1 [ANAGRELIDE] | – | – | 0.067 ΔA/min | – | platelet aggregation (Rattus norvegicus [6]): 0.248 ΔA
24 | CN(C)c1cc2c(cc1Cl)NC1=NC(=O)CN1C2 | 1.1 µM | 0.44 µM | 0.082 ΔA/min | 0.15 ΔA | Change in BP (Rattus norvegicus [14]): 30 mmHg; Change in BP (Rattus norvegicus [15]): 26 mmHg; Change in heart rate (Rattus norvegicus [16]): 46%; Change in heart rate (Rattus norvegicus [17]): 42%; Change in heart rate (Rattus norvegicus [18]): 50%; Change in BP (Rattus norvegicus [19]): 28 mmHg; Change in BP (Rattus norvegicus [20]): 27 mmHg; Change in heart rate (Rattus norvegicus [21]): 41%; Change in BP (Rattus norvegicus [22]): 23 mmHg; platelet aggregation rate (Rattus norvegicus [24]): 0.136 ΔA/min; Change in heart rate (Rattus norvegicus [23]): 47%; platelet aggregation (Rattus norvegicus [13]): 0.171 ΔA
25 | O=C1CN2Cc3c(ccc(N4CCCC4)c3Cl)NC2=N1 | 3 µM | 2.7 µM | – | – | –
26 | O=C1CN2Cc3c(ccc(N4CCCCC4)c3Cl)NC2=N1 | 7.9 µM | 1.2 µM | – | – | –
27 | CCN(CC)c1ccc2c(c1Cl)CN1CC(=O)NC1=N2 | 5.6 µM | 1.3 µM | 0.041 ΔA/min | 0.201 ΔA | –
28 | CN(Cc1ccccc1)c1ccc2c(c1)CN1CC(=O)NC1=N2 | 26 µM | – | – | – | –
29 | O=C1CN2Cc3cc(N4CCCCC4)ccc3N=C2N1 | 3.8 µM | 0.33 µM | 0.068 ΔA/min | 0.121 ΔA | Change in BP (Rattus norvegicus [14]): 18 mmHg; Change in BP (Rattus norvegicus [15]): 12 mmHg; Change in heart rate (Rattus norvegicus [16]): 25%; Change in heart rate (Rattus norvegicus [17]): 27%; Change in heart rate (Rattus norvegicus [18]): 32%; Change in BP (Rattus norvegicus [19]): 12 mmHg; Change in BP (Rattus norvegicus [20]): 12 mmHg; Change in heart rate (Rattus norvegicus [21]): 17%; platelet aggregation (Rattus norvegicus [10]): 0.116 ΔA; platelet aggregation rate (Rattus norvegicus [11]): 0.118 ΔA/min; platelet aggregation rate (Rattus norvegicus [12]): 0 ΔA/min; Change in BP (Rattus norvegicus [22]): 9 mmHg; Change in heart rate (Rattus norvegicus [23]): 27%; platelet aggregation (Rattus norvegicus [13]): 0.158 ΔA

— ChEMBL document CHEMBL1122940, “Cyclic guanidines. 17. Novel (N-substituted amino)imidazo[2,1-b]quinazolin-2 ones: water-soluble platelet aggregation inhibitors” (J Med Chem, 1985)
